Consider 14 molecules from PubChem BioAssay.

Calls of active or inactive are those of the source.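 How the source made its calls, unless noted: active means fluorescence slope after compound addition differing from the mean of all tested samples at 99.7% confidence, mostly higher but some lower; inactive means the rest.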

The nature of assay [1]: inhibitors of TNFa-induced NFkB p65 translocation, primary screen, imaging, HUVEC, MLSMR starter and 10KST1 sets (AID 438;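 active means inhibition above 20% together with a positive visual image hit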;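 further: compound added about 3h40 before a 20 min TNFalpha stimulation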;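 on inhibition: signal is the nuclear over cytoplasmic p65 intensity ratio per well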). The following applies: HUVEC TNFa-induced p65 nuclear translocation; cell count: measured here: nuclei count (cytotoxicity indicator), at 2.08 µM; inhibition: at 2 µM, stronger effect = higher value, 0% TNFa-plus-vehicle, 100% no-TNFa wells.
The nature of assay [2]: inhibitors of mutant huntingtin aggregation, primary screen, imaging, exon1htt(103Q)mCFP cells, high-content imaging (AID 483;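 active means visual image review flags a hit and inhibition of aggregation exceeds 20%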;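 further: compound exposure lasted 3 days before fixation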;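 on nuclei count: percent of the per-plate median nuclei count of sample wells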). Particulars: exon1htt(103Q)mCFP cell line, aggregate imaging, at 2 µM; inhibition of aggregation: stronger effect = higher value; nuclei count: measured here: cell count, toxicity.
Assay [3] can be described thus: inhibitors of E-selectin induction by TNFa, primary screen, imaging, HUVEC, immunofluorescence, MLSMR starter and 10KST1 sets (AID 487;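 active means visually confirmed hit in the image check and inhibition above 20%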;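 on inhibition: signal is fraction of cell area covered by stained E-selectin grains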;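 on nuclei count: 100% = median nuclei count of all wells on the same plate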). Particulars: HUVEC TNFalpha-induced E-selectin immunofluorescence imaging, at 2 µM; inhibition: stronger effect = higher value; nuclei count: measured here: cell number, toxicity.
For assay [4], the target named is Voltage-gated potassium channel subunit beta-2 (Rattus norvegicus) (UniProt P62483). Briefly: KvBeta enzyme negative modulators, primary screen, biochemical, NADPH fluorescence (AID 622;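 active means fluorescence slope higher than the sample average by over 3 SD, cut at about -0.22 in these data, passing the limit was not always enough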;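 further: slope of raw intensity against log time taken from 70 to 1610 s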). Particulars: recombinant KvBeta, 4-cyanobenzaldehyde reduction, at 10 µM, stronger effect = higher value.
Assay [5] has the same target. Briefly: KvBeta positive modulators, primary screen, biochemical, NADPH fluorescence (AID 623;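 active means NADPH fluorescence slope more negative than the mean of all samples by about 3 SD, 99.7% confidence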;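 further: fluorescence intensity change per second fitted from 20 to 320 s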). The following applies: Recombinant KvBeta, NADPH fluorescence decrease slope, 10 min; at 10 µM; stronger effect = lower value.
For assay [6], the target named is Muscarinic acetylcholine receptor M4 (Homo sapiens) (UniProt P08173). Briefly: compounds altering M4/GIRK thallium flux, either direction, primary screen, M4 allosteric agonist project, cell-based, HEK293 M4/GIRK, BTC-AM (AID 625).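 Further: thallium influx through GIRK channels coupled to M4 in HEK293 cells with BTC-AM dye.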 The following applies: at 10 µM, actives lie on both sides. The method, boiled down: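 assay system = HEK293 cells with M4 receptor and GIRK channels | medium = pH 7.3 thallium assay buffer | doses = 10 µM final, single point | timing = cells overnight at 37 °C, BTC-AM loading 1 h, reads 2 min total | signal = BTC-AM fluorescence, 1 Hz kinetic reads | read-out = post-addition slope, 15–24 s, of baseline-normalized fluorescence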

A short description of assay [7]: inhibitors of Sendai virus-induced IRF3 signaling, primary screen, TLR/RLR signaling modifier project, cell-based, Sendai virus stimulus, luciferase, 10K MLSCN set (AID 602276;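 active means inhibition at or above 50% at 10 µM; inactive means inhibition below 50%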;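 further: firefly luciferase from ISG56 promoter only with Renilla not read in this screen; 0% = Sendai virus plus DMSO and 100% = medium plus DMSO without virus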). Particulars: HEK293 RL24 IRF3 luciferase reporter, at 10 µM, stronger effect = higher value.
A short description of assay [8]: inhibitors of poly I:C-induced TLR3 signaling, primary screen, cell-based, poly I:C stimulus, luciferase, 10K MLSCN set (AID 602277;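 active means inhibition of the reporter signal at or above 50%; inactive means inhibition below 50%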). Particulars: HEK293-TLR3 RL24 IRF3 luciferase reporter, at 10 µM, stronger effect = higher value.

Muscarinic acetylcholine receptor M4 (Homo sapiens), sequence (P08173 whole entry, looked up): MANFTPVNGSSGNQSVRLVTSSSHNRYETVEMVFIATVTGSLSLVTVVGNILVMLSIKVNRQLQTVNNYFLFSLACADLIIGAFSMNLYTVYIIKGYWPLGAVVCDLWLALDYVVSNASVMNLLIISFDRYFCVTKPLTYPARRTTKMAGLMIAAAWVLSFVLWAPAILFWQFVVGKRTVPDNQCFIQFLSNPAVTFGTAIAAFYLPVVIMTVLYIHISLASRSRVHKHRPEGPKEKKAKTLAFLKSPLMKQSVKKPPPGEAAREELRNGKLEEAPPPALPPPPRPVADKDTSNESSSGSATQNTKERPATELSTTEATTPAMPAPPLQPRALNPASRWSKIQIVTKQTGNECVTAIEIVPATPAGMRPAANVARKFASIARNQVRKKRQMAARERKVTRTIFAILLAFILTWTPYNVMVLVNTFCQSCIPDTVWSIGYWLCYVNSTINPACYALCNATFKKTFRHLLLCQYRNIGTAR
Voltage-gated potassium channel subunit beta-2 (Rattus norvegicus), sequence (P62483 whole entry, looked up): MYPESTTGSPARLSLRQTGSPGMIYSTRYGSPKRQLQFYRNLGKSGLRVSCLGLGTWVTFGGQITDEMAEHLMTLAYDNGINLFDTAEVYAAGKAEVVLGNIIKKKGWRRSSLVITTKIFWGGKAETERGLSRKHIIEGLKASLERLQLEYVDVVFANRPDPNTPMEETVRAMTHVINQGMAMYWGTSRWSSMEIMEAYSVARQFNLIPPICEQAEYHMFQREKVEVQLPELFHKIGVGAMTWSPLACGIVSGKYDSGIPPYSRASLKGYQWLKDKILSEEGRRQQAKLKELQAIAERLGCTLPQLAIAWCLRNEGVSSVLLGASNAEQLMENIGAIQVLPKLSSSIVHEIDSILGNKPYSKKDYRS

Take `O=C(Nc1ccccc1C(=O)N1CCCCCC1)c1cccc(S(=O)(=O)N2CCOCC2)c1`: in assay [1], the cell count stood at 492. Moreover, the inhibition was -6.5% (inactive) in assay [1], -60.5% (inactive) in assay [3], 3.13% (inactive) in assay [7] and 10.6% (inactive) in assay [8]. For the same molecule, the inhibition of aggregation in assay [2] is -11.4% (inactive). Moreover, the nuclei count turned out to be 74.5% in assay [2] and 84.2% in assay [3]. The fluorescence slope in assay [4] was -0.572 (inactive); in assay [6] it was 0.00535 (inactive). Moreover, the NADPH fluorescence slope in assay [5] was -2.1e-05 (inactive).

In the case of `CCC(=O)N1CCNC(=O)C1CC(=O)Nc1ccc(C)c(Cl)c1` (centres undefined), in assay [1], the cell count came out at 258. For the same molecule, the inhibition in assay [1] is 3.7% (inactive); in assay [3], -40.7% (inactive); in assay [7] it was -5.01% (inactive); in assay [8], -2.47% (inactive). Besides, the inhibition of aggregation in assay [2] is -13.9% (inactive). In addition, the nuclei count in assay [2] came out at 102%; in assay [3], 88.8%. In addition, the fluorescence slope was -0.56 (inactive) in assay [4] and 0.00516 (inactive) in assay [6]. The NADPH fluorescence slope in assay [5] was 1.7e-05 (inactive).

For `CC(=O)Nc1cccc(NC(=O)CSc2nnnn2C)c1`, the cell count in assay [1] was 754. For the same molecule, the inhibition is -2.1% (inactive) in assay [1], -135% (inactive) in assay [3], 21.2% (inactive) in assay [7] and 13.5% (inactive) in assay [8]. Besides, the inhibition of aggregation in assay [2] is -16.5% (inactive). Moreover, the nuclei count in assay [2] came to 104%; in assay [3], 131%. In addition, the values for the fluorescence slope in assay [4] and in assay [6] were -0.481 (inactive) and 0.00501 (inactive), respectively. The NADPH fluorescence slope in assay [5] is -5.6e-05 (inactive).

For `COc1cc(C(=O)N2CCN(C(=O)CC(C)C)CC2)cc(OC)c1OC`, the cell count in assay [1] turned out to be 550. Besides, the inhibition in assay [1] is 3.6% (inactive); in assay [3], -73.6% (inactive); in assay [7], -10.1% (inactive); in assay [8], -1.34% (inactive). Moreover, the inhibition of aggregation in assay [2] is 5% (inactive). Also, the nuclei count in assay [2] came out at 105%; in assay [3] it was 117%. In addition, the results for the fluorescence slope in assay [4] and in assay [6] were -0.47 (inactive) and 0.00561 (inactive), respectively. In addition, the NADPH fluorescence slope in assay [5] is 7.6e-05 (inactive).

On to `N#Cc1nc(-c2ccc(Cl)cc2)oc1NCCc1ccccn1`, for which the cell count in assay [1] was found to be 238. Also, the inhibition is 18.4% (inactive) in assay [1], -40.5% (inactive) in assay [3], 24.4% (inactive) in assay [7] and -35% (inactive) in assay [8]. Further, the inhibition of aggregation in assay [2] is -7.2% (inactive). Moreover, the nuclei count is 107% in assay [2] and 97.9% in assay [3]. Moreover, the fluorescence slope in assay [4] was -0.59 (inactive); in assay [6], 0.00656 (inactive). The NADPH fluorescence slope in assay [5] was -2.8e-06 (inactive).

For `Cc1cccc(NC(=O)CN(C)S(=O)(=O)c2ccccc2)n1`, the cell count in assay [1] stood at 536. Besides, the inhibition in assay [1] was -17.1% (inactive); in assay [3], -24.3% (inactive); in assay [7] it was 15% (inactive); in assay [8] it was 15.7% (inactive). Moreover, the inhibition of aggregation in assay [2] is 2.2% (inactive). Besides, the figures for the nuclei count in assay [2] and in assay [3] were 123% and 116%, respectively. Moreover, the figures for the fluorescence slope in assay [4] and in assay [6] were -0.44 (inactive) and 0.00526 (inactive), respectively. Besides, the NADPH fluorescence slope in assay [5] was -7.5e-05 (inactive).

In the case of `c1ccc(Cn2nnc3c(N4CCC5(CC4)OCCO5)ncnc32)cc1`, the cell count in assay [1] amounted to 382. Moreover, the inhibition in assay [1] is -1.3% (inactive); in assay [3] it was -346% (inactive); in assay [7], 3.41% (inactive); in assay [8], 6.57% (inactive). In addition, the inhibition of aggregation in assay [2] was 0.3% (inactive). Moreover, the nuclei count came out at 103% in assay [2] and 144% in assay [3]. Also, the figures for the fluorescence slope in assay [4] and in assay [6] were -0.522 (inactive) and 0.00535 (inactive), respectively. In addition, the NADPH fluorescence slope in assay [5] is -5.2e-05 (inactive).

Turning to `COc1cccc(C(=O)Nc2cc(NC(=O)c3ccco3)ccc2OC)c1`, the cell count in assay [1] came to 406. For the same molecule, the inhibition was 10.9% (inactive) in assay [1], 17.3% (inactive) in assay [3], 19.4% (inactive) in assay [7] and 4.19% (inactive) in assay [8]. In addition, in assay [2], the inhibition of aggregation is 24.4% (inactive). The nuclei count in assay [2] came to 88.1%; in assay [3], 98.6%. The fluorescence slope in assay [4] is -0.572 (inactive); in assay [6], 0.00583 (inactive). The NADPH fluorescence slope in assay [5] is -3.4e-05 (inactive).

On to `CCCCC(CC)Cn1c2nc3ccccc3nc2c2c(=N)oc(C)nc21` (centres undefined), for which, in assay [1], the cell count stood at 624. The inhibition in assay [1] was 15.7% (inactive); in assay [3] it was -5.3% (inactive); in assay [7], 16.1% (inactive); in assay [8], 15.4% (inactive). Further, the inhibition of aggregation in assay [2] is 23.1% (inactive). The nuclei count was 64.9% in assay [2] and 97.3% in assay [3]. Also, the fluorescence slope was -0.196 (inactive) in assay [4] and 0.00498 (inactive) in assay [6]. Also, in assay [5], the NADPH fluorescence slope is 4.4e-06 (inactive).

As for `CCOC(=O)c1cnc(-n2nc(C)cc2C)nc1NC(C)c1ccccc1` (centres undefined), in assay [1], the cell count came out at 605. The inhibition in assay [1] was -9.5% (inactive); in assay [3], 13.2% (inactive); in assay [7], 8.07% (inactive); in assay [8] it was 0.674% (inactive). Also, in assay [2], the inhibition of aggregation was 8.7% (inactive). For the same molecule, the nuclei count in assay [2] amounted to 94.4%; in assay [3] it was 93.5%. Besides, the figures for the fluorescence slope in assay [4] and in assay [6] were -0.57 (inactive) and 0.00529 (inactive), respectively. Moreover, the NADPH fluorescence slope in assay [5] was -9.1e-05 (inactive).

Turning to `CCOc1cc(N2CCOCC2)c(OCC)cc1NC(=O)CSc1cccc[n+]1[O-]`, in assay [1], the cell count stood at 506. Further, the inhibition is 10.6% (inactive) in assay [1], -56.8% (inactive) in assay [3], 15.1% (inactive) in assay [7] and 18.2% (inactive) in assay [8]. The inhibition of aggregation in assay [2] is 2.4% (inactive). For the same molecule, the nuclei count in assay [2] is 109%; in assay [3] it was 115%. The fluorescence slope in assay [4] is -0.506 (inactive); in assay [6] it was 0.00543 (inactive). The NADPH fluorescence slope in assay [5] is -0.000267 (inactive).

In the case of `CC(C)(C)OC(=O)N1CCC(C(=O)N2CCCCCC2)CC1`, the cell count in assay [1] was 383. Also, the inhibition in assay [1] is 4.6% (inactive); in assay [3] it was -36.8% (inactive); in assay [7], 7.78% (inactive); in assay [8] it was 11.9% (inactive). Also, the inhibition of aggregation in assay [2] is 0.1% (inactive). For the same molecule, the nuclei count in assay [2] was 90%; in assay [3], 97%. Further, the fluorescence slope in assay [4] was -0.529 (inactive); in assay [6] it was 0.00575 (inactive). In addition, in assay [5], the NADPH fluorescence slope was -8e-05 (inactive).

Consider `O=C(Nc1cccc(NC(=O)c2cccnc2)c1)c1cccnc1`, for which the cell count in assay [1] worked out at 515. Besides, the inhibition in assay [1] is -3.3% (inactive); in assay [3] it was 2.1% (inactive); in assay [7], 15.2% (inactive); in assay [8], 11% (inactive). Moreover, the inhibition of aggregation in assay [2] is -15.9% (inactive). The nuclei count in assay [2] amounted to 96.4%; in assay [3] it was 103%. Further, the fluorescence slope is -0.271 (inactive) in assay [4] and 0.0055 (inactive) in assay [6]. Further, the NADPH fluorescence slope in assay [5] is -1.6e-05 (inactive).

`CC1(C)CC(=O)c2cnc(NCc3ccco3)nc2C1`: the cell count in assay [1] is 480. Further, the inhibition in assay [1] was 7.7% (inactive); in assay [3], -165% (inactive); in assay [7], -11.5% (inactive); in assay [8], -26.2% (inactive). Besides, the inhibition of aggregation in assay [2] is -7.2% (inactive). For the same molecule, the results for the nuclei count in assay [2] and in assay [3] were 96.1% and 150%, respectively. Further, the fluorescence slope in assay [4] was -0.407 (inactive); in assay [6], 0.00659 (inactive). In addition, the NADPH fluorescence slope in assay [5] was -1.8e-05 (inactive).
